The text below walks through data of article PMC7848789 (SLAS discovery : advancing life sciences R & D, 2019).

Where two headings read alike, the source gives them in different places.

Data set [1] addresses Recombinant human HDAC1 enzyme (Homo sapiens, UniProt Q13547). The experiment in a line: HDAC-Glo I/II enzymatic assay. The format is biochemical.
Data set [2] can be described thus: Fluorescence counterscreen. The note with it: excited at 450 nm, emission 500–750 nm; 610 nm channel of NanoBRET. The format is physicochemical. In short, it runs like this: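 Cell-free scan: test compound pinned into wells of growth medium alone (final DMSO 0.28 %), no cells or tracer added. Wells excited at 450 nm and emission read every 10 nm across 500–750 nm to build a full spectrum, flagging intrinsic fluorescence near the 610 nm NanoBRET acceptor channel.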

In data set [3] the test system is HDAC class I and II activity in HeLa cells. The experiment in a line: HDAC-Glo I/II cellular assay in HeLa cells. The format is cell-based. The note with it: qHTS; 1 hour; active = CRC class 1 and 2 and AUC>100.
The target in data set [4] is HDAC1-NanoLuc fusion protein (Homo sapiens, UniProt Q13547). The experiment in a line: HDAC1 NanoBRET target engagement assay in HEK293T cells. The format is binding. The note with it: HEK293T; 28.9 μM to 0.49 nM; active = CRC class 1 and 2 and AUC>100.
In data set [5] the test system is HDAC class I and II activity in HEK293T cells. The experiment in a line: HDAC-Glo I/II cellular assay in HEK293T cells. The format is cell-based. The conditions noted are these: qHTS; 1 hour; active = CRC class 1 and 2 and AUC>100.
A further data set relates to isolated HDAC1. The conditions noted are these: read-out: reported IC50 against isolated HDAC1; cited from earlier work.

Sequence of Recombinant human HDAC1 enzyme (Q13547 whole entry): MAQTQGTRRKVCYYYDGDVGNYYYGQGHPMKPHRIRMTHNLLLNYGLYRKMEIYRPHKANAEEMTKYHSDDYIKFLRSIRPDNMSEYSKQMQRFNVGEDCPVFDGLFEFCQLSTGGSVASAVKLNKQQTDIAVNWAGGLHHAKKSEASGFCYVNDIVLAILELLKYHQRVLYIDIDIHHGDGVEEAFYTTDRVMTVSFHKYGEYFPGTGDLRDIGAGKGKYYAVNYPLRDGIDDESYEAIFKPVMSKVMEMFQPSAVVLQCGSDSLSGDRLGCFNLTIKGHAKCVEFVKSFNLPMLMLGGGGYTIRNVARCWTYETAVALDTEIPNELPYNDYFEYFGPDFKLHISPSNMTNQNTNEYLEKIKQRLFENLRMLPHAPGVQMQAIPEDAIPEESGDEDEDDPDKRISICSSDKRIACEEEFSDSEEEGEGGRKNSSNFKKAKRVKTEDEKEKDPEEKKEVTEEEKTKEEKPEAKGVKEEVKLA
Sequence of HDAC1-NanoLuc fusion protein (Q13547 whole entry, the tested form may be a part): as the sequence (Q13547 whole entry) above

As for `Nc1ccc2c(c1)CN1C(=O)c3ccccc3C1=N2` [Daniquidone], in data set [1], the IC50 was found to be 2.1 ± 0.6 µM. In addition, the Emax in data set [1] (read-out: % Efficacy, HDAC-Glo: HDAC1) is 92%. The Intrinsic fluorescence result in data set [2] is reported as “fluorescence over the 500–750 nm range”.

Turning to `C=C1CN(Cc2ccc(C(=O)Nc3ccccc3N)cc2)C(=O)c2ccccc21` [MI 192], the “Activity outcome in HDAC1 enzymatic HDAC-Glo I/II assay” value in data set [1] (qHTS, 11 concentrations, active = CRC class 1 and 2 and AUC>100) is “active”. The IC50 was 0.08 µM in data set [1] (read-out: IC50 in the enzymatic assay (HDAC1), HDAC-Glo I/II, Epigenetic-Focused collection) and 4.8 µM in the data set on isolated HDAC1. Also, the “Activity outcome in HeLa cellular HDAC-Glo I/II assay” value in data set [3] is reported as “relatively weak activity (below the activity cutoff)”. The “Activity outcome in NanoBRET (HDAC1 engagement, displacement of SAHA tracer)” value in data set [4] is reported as “engage HDAC1 in cells”. The “Activity outcome in HEK293T cellular HDAC-Glo I/II assay” value in data set [5] was “relatively weak activity (below the activity cutoff)”.
